Common to all, as to type: functional
In assay [1] the test system is Staphylococcus aureus. Briefly: Antimicrobial activity against Staphylococcus aureus P1 infected in New Zealand rabbit assessed as decrease in catheter bacterial colonization rate at 45 mg/kg, iv (reference value: 100%). More on the design: scale not given: the % may be the effect or the level left. Put shortly:
(§1)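 Female specific-pathogen-free New Zealand White rabbits, 4-7 months old, 3-4 kg, nine per group. Each got a single iv dose over ~2 min under anesthesia, with D5W as control. Six 2-cm polyurethane catheter segments were implanted subcutaneously in the back, and each surface was inoculated with 10^5 CFU MSSA P1 in Trypticase soy broth. Explants were sonicated in 2 ml saline and the sonicate cultured (detection limit 10 CFU). Colonization = inoculated strain grown from sonicate; rate = colonized/total devices.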

Assay [2] concerns Staphylococcus aureus. As to the kind of experiment: Antimicrobial activity against Staphylococcus aureus P1 infected in New Zealand rabbit assessed as decrease in catheter related infection rate at 45 mg/kg, iv (reference value: 100%). More on the design: scale not given: the % may be the effect or the level left. The method in brief: (§2)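 Female specific-pathogen-free New Zealand White rabbits, 4-7 months old, 3-4 kg, nine per group. Each got a single iv dose over ~2 min under anesthesia, with D5W as control. Six subcutaneous catheter segments per rabbit were surface-inoculated with 10^5 CFU MSSA P1. Infection = inoculated strain grown from both the device sonication culture and a swab of adjacent soft-tissue collection or wound discharge; rate = infected/total devices.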

Assay [3] relates to Staphylococcus aureus. As to the kind of experiment: Antimicrobial activity against Staphylococcus aureus P1 infected in New Zealand rabbit assessed as decrease in catheter related infection rate at 30 mg/kg, iv (reference value: 100%). More on the design: scale not given: the % may be the effect or the level left. The method in brief:
as §2

For assay [4], the system named is Staphylococcus aureus. As to the kind of experiment: Antimicrobial activity against Staphylococcus aureus P1 infected in New Zealand rabbit assessed as decrease in catheter related infection rate at 15 mg/kg, iv (reference value: 100%). Also on record: scale not given: the % may be the effect or the level left. Put shortly: as §2
The subject of assay [5] is Staphylococcus aureus. As to the kind of experiment: Antimicrobial activity against Staphylococcus aureus P1 infected in New Zealand rabbit assessed as decrease in catheter bacterial colonization rate at 15 mg/kg, iv (reference value: 100%). Also on record: scale not given: the % may be the effect or the level left. Put shortly: as §1
In assay [6] the test system is Staphylococcus aureus. As to the kind of experiment: Antimicrobial activity against Staphylococcus aureus P1 by macrodilution method. Put shortly:
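MIC and minimal bactericidal concentration determined in triplicate by standard broth macrodilution against MSSA clinical isolate P1.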

The test system of assay [7] is Staphylococcus aureus. Briefly: Antimicrobial activity against Staphylococcus aureus P1 infected in New Zealand rabbit assessed as decrease in catheter bacterial colonization rate at 30 mg/kg, iv (reference value: 100%). More on the design: scale not given: the % may be the effect or the level left. Put shortly: as §1

The term MBC denotes the lowest tested concentration that kills the bacteria rather than only halting them. As a reminder, the MIC is the lowest concentration found to suppress growth.

Converted amounts (≈) assume the structure as drawn.

In the case of `CCCCCCCCCCNCCN[C@@]1(C)C[C@H](O[C@H]2[C@H](Oc3c4cc5cc3Oc3ccc(cc3Cl)[C@@H](O)[C@@H](NC(=O)[C@@H](CC(C)C)NC)C(=O)N[C@@H](CC(N)=O)C(=O)N[C@H]5C(=O)N[C@H]3C(=O)N[C@H](C(=O)N[C@H](C(=O)O)c5cc(O)c(CNCP(=O)(O)O)c(O)c5-c5cc3ccc5O)[C@H](O)c3ccc(c(Cl)c3)O4)O[C@H](CO)[C@@H](O)[C@@H]2O)O[C@@H](C)[C@H]1O` [TELAVANCIN], the Activity was 11% with Staphylococcus aureus [1]; 11% in the assay with Staphylococcus aureus [2]; 9% in the assay on Staphylococcus aureus [3]; 35% in the assay with Staphylococcus aureus [4]; 39% with Staphylococcus aureus [5]; 11% in the assay with Staphylococcus aureus [7]. The MBC with Staphylococcus aureus [6] came to 1 µg/mL (≈ 0.57 µM). The compound also returned an MIC in the assay with Staphylococcus aureus [6] of 0.25 µg/mL (≈ 0.142 µM).

`CN[C@H](CC(C)C)C(=O)N[C@H]1C(=O)N[C@@H](CC(N)=O)C(=O)N[C@H]2C(=O)N[C@H]3C(=O)N[C@H](C(=O)N[C@H](C(=O)O)c4cc(O)cc(O)c4-c4cc3ccc4O)[C@H](O)c3ccc(c(Cl)c3)Oc3cc2cc(c3O[C@@H]2O[C@H](CO)[C@@H](O)[C@H](O)[C@H]2O[C@H]2C[C@](C)(N)[C@H](O)[C@H](C)O2)Oc2ccc(cc2Cl)[C@H]1O` [VANCOMYCIN] came in with an MBC against Staphylococcus aureus [6] of 8 µg/mL (≈ 5.52 µM).
